Results from ChEMBL document CHEMBL3124762, “De-novo designed library of benzoylureas as inhibitors of BCL-XL: synthesis, structural and biochemical characterization” (J Med Chem, 2014).

Tests used:
[1] = Inhibition of binding of biotinylated mouse BIM BH3-26mer peptide to GST-tagged mouse BCL-Xl delta C25 mutant by AlphaScreen/[…] assay
Procedure, shortened: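 Bead-based AlphaScreen competition: compounds titrated by serial dilution from 150 µM against GST-BCL-XL ΔC25 (0.6 nM final) and biotinylated BIM BH3 26-mer (5.0 nM final). Anti-GST acceptor and streptavidin donor beads at 15 µg/mL each. Protein/acceptor and peptide/donor pairs pre-incubated 30 min. Compound plus protein complex 30 min, then peptide complex 4 h at room temperature. 1% DMSO final. IC50 from at least two separate experiments.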

[2] = Inhibition of binding of wild type mBIMBH3 peptide to human Bcl-2 delta C22 mutant by surface plasmon resonance competition experiment
Procedure, shortened: (§1)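 Solution competition SPR: recombinant pro-survival protein (10 nM) incubated 2 h with compound (25–0.024 µM) in HEPES 10 mM, 150 mM NaCl, 3.4 mM EDTA, 0.005% Tween 20, pH 7.4. Mixture then injected over CM5 chip bearing immobilized wild-type mBIMBH3 26-mer, with inert mutant mBIMBH3 surface as reference. IC50 is the mean of three independent experiments ± SEM.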

Bcl-2-like protein 1 [3] = molecular target: T1, Bcl-2-like protein 1 (Homo sapiens, UniProt Q07817); assay: Direct binding affinity to Bcl-XL (unknown origin) pre-saturated with 26-mer-wt-Bim assessed as dissociation constant measured for 120 secs by surface plasmon resonance
T1 sequence (Q07817 whole entry): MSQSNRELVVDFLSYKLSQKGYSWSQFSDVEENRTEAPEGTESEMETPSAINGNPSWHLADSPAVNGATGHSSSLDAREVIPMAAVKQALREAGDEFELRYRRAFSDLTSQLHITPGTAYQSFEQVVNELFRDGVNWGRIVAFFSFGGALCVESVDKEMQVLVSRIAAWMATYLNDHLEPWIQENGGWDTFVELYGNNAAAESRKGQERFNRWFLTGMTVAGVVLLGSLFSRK
Procedure, shortened: (§2)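 Biacore S51 direct binding. GST-BCL-XL captured on an amine-coupled anti-GST antibody surface (about 1200 RU), in phosphate buffer pH 7.4 with 150 mM NaCl, 1 mM EDTA, 0.03% Tween 20 and 5% DMSO. Each cycle, 30 nM wt-BIM 26-mer pre-blocks the groove on the reference spot. Double referencing, 4–6% DMSO solvent correction, 1:1 fit with mass transport; Kd = kd/ka.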

[4] = Inhibition of binding of wild type mBIMBH3 peptide to human Bcl-XL delta C24 mutant by surface plasmon resonance competition experiment; procedure, shortened: as §1
[5] = Inhibition of binding of wild type mBIMBH3 peptide to human/mouse chimeric MCL1 by surface plasmon resonance competition experiment; procedure, shortened: as §1
Bcl-2-like protein 2 = Bcl-2-like protein 2 (Homo sapiens, UniProt Q92843, A128E/C29S); assay: Inhibition of binding of wild type mBIMBH3 peptide to human Bcl-W delta C29 (C29S/A128E) mutant by surface plasmon resonance competition experiment; procedure, shortened: as §1
Bcl-2-like protein 2, sequence (Q92843 2-193 C29S/A128E limits assumed): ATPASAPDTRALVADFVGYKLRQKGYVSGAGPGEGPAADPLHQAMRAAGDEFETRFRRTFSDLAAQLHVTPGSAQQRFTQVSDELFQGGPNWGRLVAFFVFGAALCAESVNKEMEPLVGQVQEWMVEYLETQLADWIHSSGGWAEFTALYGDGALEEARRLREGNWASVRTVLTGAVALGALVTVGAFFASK

Bcl-2-like protein 1 [6] = molecular target: T1, Bcl-2-like protein 1; assay: Direct binding affinity to free Bcl-XL (unknown origin) assessed as […] measured for 60 secs by surface plasmon resonance; procedure, shortened: as §2
[7] = molecular target: Bcl-2-related protein A1 (Mus musculus) (UniProt Q07440); assay: Inhibition of binding of wild type mBIMBH3 peptide to mouse Bcl-2-related protein A1 by surface plasmon resonance competition experiment
Bcl-2-related protein A1 (Mus musculus), sequence (Q07440 whole entry, looked up): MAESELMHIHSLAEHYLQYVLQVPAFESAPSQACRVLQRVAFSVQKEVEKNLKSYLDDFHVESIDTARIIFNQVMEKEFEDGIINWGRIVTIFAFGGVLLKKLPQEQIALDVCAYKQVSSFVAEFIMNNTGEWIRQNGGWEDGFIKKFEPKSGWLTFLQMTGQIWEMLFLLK

Compound | IC50 [1] [µM] | also measured
CCCN(C(=O)N[C@@H](CSCc1ccccc1-c1ccccc1)C(=O)O)C(=O)c1cccc(C#Cc2ccccc2)c1 | 146 | –
CCCN(C(=O)N[C@@H](CSCC(C)C)C(=O)O)C(=O)c1cccc(C#Cc2ccc(Oc3ccccc3)cc2)c1 | > 150 | –
CCCN(C(=O)N[C@@H](CSCC(C)C)C(=O)O)C(=O)c1cccc(C#Cc2ccc(C(C)(C)C)cc2)c1 | > 150 | –
CCCN(C(=O)N[C@@H](CSCC(C)C)C(=O)O)C(=O)c1cccc(C#Cc2ccncc2)c1 | > 150 | –
CCCN(C(=O)N[C@@H](CSCC(C)C)C(=O)O)C(=O)c1cccc(C#Cc2cccnc2)c1 | > 150 | –
CCCN(C(=O)NCCSCc1ccccc1)C(=O)c1cccc(-c2ccccc2)c1 | > 150 | –
CCCN(C(=O)N[C@@H](CSCc1ccccc1)C(=O)OC)C(=O)c1cccc(-c2ccccc2)c1 | > 150 | –
CCCN(C(=O)N[C@@H](CSCc1ccccc1)C(N)=O)C(=O)c1cccc(-c2ccccc2)c1 | > 150 | –
CCCN(C(=O)N[C@@H](CSCc1ccccc1)C(=O)O)C(=O)c1cccc(-c2ccc(OC)cc2)c1 | > 150 | –
CCCN(C(=O)N[C@@H](CSCc1ccccc1)C(=O)O)C(=O)c1cccc(Cc2ccccc2)c1 | > 150 | –
CCC(C)N(C(=O)N[C@@H](CSCc1ccccc1)C(=O)O)C(=O)c1cccc(-c2ccccc2)c1 (some centres undefined) | > 150 | –
CC(C)N(C(=O)N[C@@H](CSCc1ccccc1)C(=O)O)C(=O)c1cccc(-c2ccccc2)c1 | > 150 | –
O=C(O)[C@H](CSCc1ccccc1)NC(=O)N(Cc1ccccc1)C(=O)c1cccc(-c2ccccc2)c1 | > 150 | –
Cc1ccc(CN(C(=O)N[C@@H](CSCc2ccccc2)C(=O)O)C(=O)c2cccc(-c3ccccc3)c2)cc1 | > 150 | –
CCCN(C(=O)NC)C(=O)c1cccc(-c2ccccc2)c1 | > 150 | –
CCCN(C(=O)N[C@@H](CC(C)C)C(=O)O)C(=O)c1cccc(-c2ccccc2)c1 | > 150 | –
CCCN(C(=O)N[C@@H](Cc1ccccc1)C(=O)O)C(=O)c1cccc(-c2ccccc2)c1 | > 150 | –
CCCN(C(=O)N[C@@H](Cc1ccc(O)cc1)C(=O)O)C(=O)c1cccc(-c2ccccc2)c1 | > 150 | –
CCCN(C(=O)N[C@@H](CCc1ccccc1)C(=O)O)C(=O)c1cccc(-c2ccccc2)c1 | > 150 | –
CCCN(C(=O)N[C@@H](Cc1ccc2ccccc2c1)C(=O)O)C(=O)c1cccc(-c2ccccc2)c1 | > 150 | –
O=C(NS(=O)(=O)c1ccc(NCCSc2ccccc2)c([N+](=O)[O-])c1)c1ccc(-c2ccc(F)cc2)cc1 | – | IC50 [2]: 14.7 µM; IC50 [4]: 0.196 µM; IC50 [5]: 22 µM; IC50 (Bcl-2-like protein 2): > 25 µM; IC50 [7]: 14.2 µM

Second part, led by results:

IC50 [1] [µM] | Compound | also measured
15 | CCCN(C(=O)N[C@@H](CSCC(C)C)C(=O)O)C(=O)c1cccc(C#Cc2ccccc2)c1 | –
73 | CCCN(C(=O)N[C@@H](CSCCCc1ccccc1)C(=O)O)C(=O)c1cccc(C#Cc2ccccc2)c1 | –
21 | CCCN(C(=O)N[C@@H](CSCCc1ccccc1)C(=O)O)C(=O)c1cccc(C#Cc2ccccc2)c1 | –
25 | CCCN(C(=O)N[C@@H](CSc1ccccc1)C(=O)O)C(=O)c1cccc(C#Cc2ccccc2)c1 | –
21 | CCCN(C(=O)N[C@@H](CSCc1ccc(OC)cc1)C(=O)O)C(=O)c1cccc(C#Cc2ccccc2)c1 | –
69 | CCCN(C(=O)N[C@@H](CSCC(C)C)C(=O)O)C(=O)c1cccc(C#Cc2cccc(F)c2)c1 | –
9 | CCCN(C(=O)N[C@@H](CSCC(C)C)C(=O)O)C(=O)c1cccc(C#Cc2ccc(F)cc2)c1 | –
57 | CCCN(C(=O)N[C@@H](CSCC(C)C)C(=O)O)C(=O)c1cccc(C#Cc2ccccc2C)c1 | –
51 | CCCN(C(=O)N[C@@H](CSCC(C)C)C(=O)O)C(=O)c1cccc(C#Cc2cccc(C)c2)c1 | –
50 | CCCN(C(=O)N[C@@H](CSCC(C)C)C(=O)O)C(=O)c1cccc(C#Cc2ccc(C)cc2)c1 | –
39 | CCCN(C(=O)N[C@@H](CSCC(C)C)C(=O)O)C(=O)c1cccc(C#Cc2ccccc2F)c1 | –
22 | CCCN(C(=O)N[C@@H](CSCC(C)C)C(=O)O)C(=O)c1cccc(C#Cc2ccc(F)cc2F)c1 | IC50 [2]: > 25 µM; Kd (Bcl-2-like protein 1 [3]): 2.1 µM; IC50 [4]: 4.4 µM; IC50 [5]: > 25 µM; IC50 (Bcl-2-like protein 2): > 25 µM; Kd (Bcl-2-like protein 1 [6]): 4.9 µM; IC50 [7]: > 25 µM
13 | CCCN(C(=O)N[C@@H](CSCc1ccc(Br)cc1)C(=O)O)C(=O)c1cccc(C#Cc2ccc(F)cc2F)c1 | Kd (Bcl-2-like protein 1 [3]): 4 µM; Kd (Bcl-2-like protein 1 [6]): 6.9 µM
108 | CCCN(C(=O)N[C@@H](Cc1c[nH]c2ccccc12)C(=O)O)C(=O)c1cccc(-c2ccccc2)c1 | –
125 | CCCN(C(=O)N[C@@H](CSCc1ccccc1)C(=O)O)C(=O)c1cccc(-c2ccc(F)cc2)c1 | –
77 | CCCN(C(=O)N[C@@H](CSCc1ccccc1)C(=O)O)C(=O)c1cccc(-c2ccc(C)cc2)c1 | –
102 | CCCN(C(=O)N[C@@H](CSCc1ccccc1)C(=O)O)C(=O)c1cccc(-c2ccccc2Cl)c1 | –
86 | CCCN(C(=O)N[C@@H](CSCc1ccccc1)C(=O)O)C(=O)c1cccc(-c2ccc(Cl)cc2)c1 | –
78 | CCCN(C(=O)N[C@@H](CSCc1ccccc1)C(=O)O)C(=O)c1cccc(-c2ccc(Cl)c(Cl)c2)c1 | –
62 | CCCN(C(=O)N[C@@H](CSCc1ccccc1)C(=O)O)C(=O)c1cccc(-c2cccc3ccccc23)c1 | –
63 | CCCN(C(=O)N[C@@H](CSCc1ccccc1)C(=O)O)C(=O)c1cccc(-c2ccc3ccccc3c2)c1 | –
35 | CCCN(C(=O)N[C@@H](CSCc1ccccc1)C(=O)O)C(=O)c1cccc(C#Cc2ccccc2)c1 | –
141 | CCCN(C(=O)N[C@@H](CSCc1ccccc1)C(=O)O)C(=O)c1cccc(/C=C/c2ccccc2)c1 | –
55 | CCCN(C(=O)N[C@@H](CSCc1ccccc1)C(=O)O)C(=O)c1cccc(CCc2ccccc2)c1 | –
21 | CCCSC[C@H](NC(=O)N(CCC)C(=O)c1cccc(C#Cc2ccccc2)c1)C(=O)O | –
33 | CCCN(C(=O)N[C@@H](CSC(C)C)C(=O)O)C(=O)c1cccc(C#Cc2ccccc2)c1 | –
42 | CCCN(C(=O)N[C@@H](CSCC1CCCCC1)C(=O)O)C(=O)c1cccc(C#Cc2ccccc2)c1 | –
128 | CCN(C(=O)N[C@@H](CSCc1ccccc1)C(=O)O)C(=O)c1cccc(-c2ccccc2)c1 | –
109 | CCCN(C(=O)N[C@@H](CSCc1ccccc1)C(=O)O)C(=O)c1cccc(-c2ccccc2)c1 | –
138 | CCCCN(C(=O)N[C@@H](CSCc1ccccc1)C(=O)O)C(=O)c1cccc(-c2ccccc2)c1 | –
